Measurements of several laboratories.
Protocols differ between the studies behind these lines.
ADORA2B: Adenosine receptor A2b (ADORA2B, Homo sapiens, UniProt P29275)
CFTR: Cystic fibrosis transmembrane conductance regulator (CFTR, Homo sapiens, UniProt P13569)
PKN3: Serine/threonine-protein kinase N3 (PKN3, Homo sapiens, UniProt Q6P5Z2)

SMILES	target	effect on	action	technique	concentration	notes	inhibition [%]
CCN(c1cc(C#CCN2CCOCC2)cc(C(=O)NCc2c(C)cc(C)[nH]c2=O)c1C)[C@H]1CC[C@H](N(C)CCOC)CC1	Histone-lysine N-methyltransferase, H3 lysine-79 specific (DOT1L, Homo sapiens, UniProt Q8TEK3)	enzyme activity	inhibitor		1 µM		1
CCCCCN1CCCn2c1nc1c2c(=O)n(C)c(=O)n1C	ADORA2B	ligand displacement		radioligand	10 µM	cell membranes	-3
O=C(CNc1ccc(Cl)cc1)NN=Cc1cc(Br)c(O)c(Br)c1	CFTR	ion current	inhibitor		50 µM		95
Oc1ncnc2[nH]ncc12	Xanthine dehydrogenase/oxidase (XDH, Homo sapiens, UniProt P47989)	enzyme activity	inhibitor	absorbance	500 µM		100
CC(=NNC(=O)CNc1ccc2ccccc2c1)c1cc(Br)c(O)c(Br)c1	CFTR	ion current	inhibitor		50 µM		100
CN(C)C1CCN(CC#Cc2nn(C3CCCC3)c3nc(NCc4ccccc4)ncc23)C1 (stereo not shown)	Dual specificity protein kinase CLK2 (CLK2, Homo sapiens, UniProt P49760)	enzyme activity	inhibitor	FRET	10 µM		33
Cn1cncc1C1=CN(c2ncnc3[nH]cnc23)CCS1	PKN3	enzyme activity	inhibitor	radiometric	50 nM		18.6
CN1CCCn2c1nc1c2c(=O)n(C)c(=O)n1C	ADORA2B	ligand displacement		radioligand	10 µM	cell membranes	6
O=C(c1ccc(F)cc1)N(Cc1ccccc1)C1CCCCC1	Muscarinic acetylcholine receptor M1 (CHRM1, Homo sapiens, UniProt P11229)	cell-free assay			10 µM		-1
COCCOc1ccc(N2CCN(CCn3ncc4c3nc(N)n3nc(-c5ccco5)nc43)CC2)cc1	ADORA2B	ligand displacement		radioligand	10 µM	cell membranes	25
Cc1ccc(NCC(=O)NN=Cc2cc(Br)c(O)c(Br)c2O)cc1	CFTR	ion current	inhibitor		50 µM		79
CCCC(C)N1CCCn2c1nc1c2c(=O)n(C)c(=O)n1C (stereo not shown)	ADORA2B	ligand displacement		radioligand	10 µM	cell membranes	0
CC(Nc1ccc2ccccc2c1)C(=O)NN=Cc1cc(Br)c(O)c(Br)c1O (stereo not shown)	CFTR	ion current	inhibitor		50 µM		91
CCC(C)N1CCCn2c1nc1c2c(=O)n(C)c(=O)n1C (stereo not shown)	ADORA2B	ligand displacement		radioligand	10 µM	cell membranes	-9
CC(=NNC(=O)C(=O)Nc1ccc2ccccc2c1)c1cc(Br)c(O)c(Br)c1O	CFTR	ion current	inhibitor		50 µM		95
CC(C)CCCC(C)N1CCCn2c1nc1c2c(=O)n(C)c(=O)n1C (stereo not shown)	ADORA2B	ligand displacement		radioligand	10 µM	cell membranes	0
COc1cc(NC(C)=O)c(Cl)cc1C(=O)Nc1nccs1	Prostaglandin E2 receptor EP2 subtype (PTGER2, Homo sapiens, UniProt P43116)	cell-free assay			10 µM		36.3
CC(C)OC(=O)NC(C)(C)c1csc(-c2ccc(F)cc2)n1	N-terminal Xaa-Pro-Lys N-methyltransferase 1 (Homo sapiens, UniProt Q9BV86)	enzyme activity	inhibitor	fluorescence	100 µM		< 50
Cn1cnc(Br)c1C1=CN(c2ncnc3[nH]cnc23)CCS1	PKN3	enzyme activity	inhibitor	radiometric	50 nM		29.2
O=C(NN=Cc1cc(Br)c(O)c(Br)c1)C(=O)Nc1ccc2ccccc2c1	CFTR	ion current	inhibitor		50 µM		80
O=C(c1ccc(Cl)cc1)N(Cc1ccccc1)C1CCCCC1	ADORA2B	cell-free assay			10 µM		-5.4
C=CN1CCCn2c1nc1c2c(=O)n(C)c(=O)n1C	ADORA2B	ligand displacement		radioligand	10 µM	cell membranes	1
